# Screens as filed in PubChem.
# Calb FLC: affects C. albicans growth with fluconazole. C. albicans CaCi-2 (fluconazole-resistant clinical isolate) + fluconazole, Alamar Blue growth, 48 h. growth inhibition, % (concentration not given with the values). hit rate 0.57% among 300,000;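 active means growth inhibition above about 58% in most replicates, limit read from the data, passing the limit was not always enough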;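 further: all wells also contain fluconazole at 8 µg/ml as a sub-toxic cotreatment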
# T cruzi repl: blocks replication of Trypanosoma cruzi | T. cruzi beta-gal in NIH3T3, luminescence, 90 h | inhibition, % (test concentration not listed) | hit rate 1.4% among 300,000;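 active means mean inhibition across valid replicates above about 55%, limit read from the data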;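 further: signal also drops with host cell toxicity which is not excluded here; higher percent means less beta-gal luminescence so fewer parasites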
#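 System: Mouse NIH/3T3 fibroblasts infected with β-gal-expressing T. cruzi Tulahuen C4 | Quantity: NIH/3T3 cells, 5,000 per well | Reagent: 5000 reporter trypomastigotes per well | Dosing: Compound pinned at 50 nL/well, DMSO | Schedule: 3 h host attachment, then at least 90 h co-culture | Detection: GalScreen luminescence, 60 min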
# Mdm2 MdmX PPI: disrupts the human Mdm2-MdmX interaction; SaOS-2 split-luciferase Mdm2/MdmX complementation, luminescence; inhibition, % at 8 µM; hit rate 3% among 330,000; AID 485346;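 active means inhibition of at least 50% at 8 µM in the primary screen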
# Target sequence (O15151 whole entry, looked up): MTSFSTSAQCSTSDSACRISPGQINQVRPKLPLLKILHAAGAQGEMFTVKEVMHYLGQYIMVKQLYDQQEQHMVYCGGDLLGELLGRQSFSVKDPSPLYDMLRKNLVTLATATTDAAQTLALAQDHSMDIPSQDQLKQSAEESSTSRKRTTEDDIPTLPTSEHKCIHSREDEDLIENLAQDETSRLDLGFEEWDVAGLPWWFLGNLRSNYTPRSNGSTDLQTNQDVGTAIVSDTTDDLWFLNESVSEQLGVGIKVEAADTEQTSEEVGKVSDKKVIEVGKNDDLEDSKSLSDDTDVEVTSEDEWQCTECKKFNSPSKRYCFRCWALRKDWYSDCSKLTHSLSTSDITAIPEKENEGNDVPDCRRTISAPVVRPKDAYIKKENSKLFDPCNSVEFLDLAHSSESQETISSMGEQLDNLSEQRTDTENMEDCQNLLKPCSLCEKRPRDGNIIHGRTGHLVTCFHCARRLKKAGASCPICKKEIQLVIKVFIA
# Target sequence (Q00987 whole entry, looked up): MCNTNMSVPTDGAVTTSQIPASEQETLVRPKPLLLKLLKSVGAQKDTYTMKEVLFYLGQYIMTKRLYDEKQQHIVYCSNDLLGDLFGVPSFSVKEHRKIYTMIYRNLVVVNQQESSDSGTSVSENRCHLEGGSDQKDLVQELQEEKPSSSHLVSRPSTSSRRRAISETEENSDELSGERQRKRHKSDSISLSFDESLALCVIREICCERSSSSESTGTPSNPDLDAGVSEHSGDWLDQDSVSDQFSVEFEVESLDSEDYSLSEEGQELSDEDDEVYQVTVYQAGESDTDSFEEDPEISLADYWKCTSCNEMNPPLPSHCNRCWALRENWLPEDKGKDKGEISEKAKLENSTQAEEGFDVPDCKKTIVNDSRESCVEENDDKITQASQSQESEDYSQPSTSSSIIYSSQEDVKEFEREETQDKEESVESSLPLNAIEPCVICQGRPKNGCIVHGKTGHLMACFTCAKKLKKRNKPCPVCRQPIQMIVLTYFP
# NALP3 yeast inh: NALP3 inhibition in yeast; Yeast reconstituted NLRP3/ASC/caspase-1, beta-gal luminescence, 24 h; inhibition, % at 10 µM; hit rate 0.39% among 330,000;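 active means inhibition of 50% or more; inactive means inhibition below 50%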
# CSC inhib: cancer stem cell inhibition; cancer stem cell-like cells viability, luminescence; inhibition, % at 7.5 µM; hit rate 1.1% among 300,000; in the data active means inhibition above about 75%; tested in HMLE shEcad cells
# Beta apoptosis: blocks beta cell apoptosis | AID 435005 | protection from apoptosis, % (test concentration not listed) | hit rate 0.8% among 300,000 | INS-1E cytokine-induced death, ATP luminescence, 48 h; percent of positive-control rescue, neutral wells zero;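 active means Every replicate reaches about 75%, or at least half do and their mean reaches it too, limit read from the data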;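 further: higher means more ATP so stronger rescue from cytokine killing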
# Mdm2-MdmX conf: human Mdm2/MdmX binding inhibition, confirmed. inhibition, % at 8 µM. AID 489028. luminescent assay. shares compounds with Mdm2 MdmX PPI. hit rate 55% among 10,000; in the data active means inhibition above about 40%
# Full FLuc ctr: inhibits full-length luciferase, flagging false Mdm2/MdmX hits | shares compounds with Mdm2 MdmX PPI | SaOS-2 full-length luciferase counterscreen, luminescence | inhibition, % at 8 µM | hit rate 77% among 6,200 | AID 504607;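 active means mean inhibition at 8 µM reaching about 37%, which flags the compound as non-specific, limit read from the data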;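 further: p53-null SaOS-2 cells with luciferase driven by a doxycycline-inducible promoter; compound on cells about two nights before reading with doxycycline added after day one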
# A number is an active result; . = inactive; / = no result given; ! = not active in a repeat. Shown are actives, neighbours in structure and some others; about 5.3% of the full set was active somewhere.
SMILES,Calb FLC,T cruzi repl,Mdm2 MdmX PPI,NALP3 yeast inh,CSC inhib,Beta apoptosis,Mdm2-MdmX conf,Full FLuc ctr
CC1=NN(c2ccc(C)cc2)C(=O)/C1=C/c1ccc(-c2cc([N+](=O)[O-])ccc2O)o1,.,.,67,.,/,/,.,/
COc1ccc([C@H]2CC(=O)C=C(c3cc(OC)ccc3OC)C2)cc1,/,/,51,.,.,.,51,54
O=C(CCC(=O)c1cccs1)NNC(=O)c1ccc(Cl)cc1,/,/,.,.,.,.,/,/
CC1CCN(C(=O)c2ccc(S(=O)(=O)Cc3cccc(F)c3)c([N+](=O)[O-])c2)CC1,.,.,56,.,/,/,50,72
O=C(Nc1cccc(Cl)c1)Nc1ccnc(-c2cccnc2)n1,.,.,.,.,.,.,/,/
O=[N+]([O-])c1ccc(O)c(/C=N/NC(=S)Nc2ccc(Cl)cc2Cl)c1,101,.,78,.,76,121,48,41
CC(C)(C)OC(=O)NCCCC[C@H](NC(=O)c1[nH]cnc1C(=O)N[C@@H](Cc1ccccc1)C(=O)OC(C)(C)C)C(=O)OC(C)(C)C,.,.,62,.,.,.,.,/
COc1ccc(/C(C)=N/NC(=O)CNC(=O)c2ccncc2)cc1,.,.,.,.,.,.,/,/
CCOC(=O)C(C)Sc1cnccn1 (centres undefined),.,.,.,.,.,.,/,/
O=C(O)C[C@H]1c2ccccc2S(=O)(=O)N1C1CCCCC1,.,.,.,.,.,.,/,/
CCOc1ccc(NC(=O)CN(C)C(=O)c2cc(-c3ccc(OC)cc3)nc3ccccc23)cc1OCC,.,.,70.7,.,.,.,46.1,74.8
Cc1ccc2c(c1)C1CN(C)CCC1N2C(=O)COc1ccc(N(C)C(=O)C(C)(C)C)cc1 (centres undefined),.,.,.,.,.,.,/,/
Cc1csc(=O)n1CCC(=O)OCC(=O)c1c(N)n(CC(C)C)c(=O)n(C)c1=O,.,.,.,.,.,.,/,/
CCOC(=O)c1c(-c2ccccc2)oc2ccc(O)c(CN(C)C)c12,.,.,54.6,.,.,.,.,/
Brc1ccc(-c2nnc3sc(CN4CCC5(CC4)OCCO5)cn23)cc1,.,.,.,.,.,.,/,/
O=C(Nc1nc2ccccc2n1CCOc1ccccc1)c1ccco1,.,.,52.9,.,/,.,.,/
Cc1ccnc(NC(=O)c2ccccc2NC(=O)c2ccc(Cl)cc2Cl)c1,.,.,64,.,.,/,57,66
COc1ccc(NC(=O)c2nc(S(=O)(=O)Cc3cccc(C)c3)ncc2Cl)c(OC)c1,.,.,84.8,.,.,.,70.1,.
CCOC(=O)c1cccc(NC(=O)CSc2nnnn2C)c1,.,.,.,.,.,/,/,/
COc1ccc(N(CC(=O)Nc2ccc(S(=O)(=O)N3CCCCC3)cc2)S(C)(=O)=O)cc1OC,.,.,.,.,.,.,/,/
COc1cc(OC)cc(-c2nnc(NC(=O)c3ccc4c(c3)OCCO4)o2)c1,.,.,53,.,.,/,.,/
Cc1c(C=O)c2ccccn2c1C(=O)c1ccc(Cl)c([N+](=O)[O-])c1,.,.,66,.,.,.,.,/
COc1ccc(N=Cc2nc(-c3ccco3)oc2O)cc1,.,.,.,.,.,.,/,/
O=C(c1ccc2c3c(cccc13)CC2)C1CCCN(C(=O)c2cccnc2)C1 (centres undefined),.,.,.,.,.,.,/,/
CCN(CC)c1ccc(/C=N\NC(=O)c2cccc3cc[nH]c23)cc1,.,.,50.2,.,.,.,.,/
SMILES,Calb FLC,T cruzi repl,Mdm2 MdmX PPI,NALP3 yeast inh,CSC inhib,Beta apoptosis,Mdm2-MdmX conf,Full FLuc ctr
CC1CC(C)CN(c2ncc3c(n2)CC(c2ccc(Cl)cc2)CC3=O)C1 (centres undefined),.,.,.,.,.,.,/,/
CCCCC(=O)Nc1ccc(C(=O)Nc2ccc(S(=O)(=O)Nc3ccc(C)cc3)cc2)cc1,.,.,63,.,.,.,.,41
CCn1c(=O)c([N+](=O)[O-])c(NCCc2ccccc2)c2ccccc21,.,.,.,.,.,.,/,/
CC(=O)NNc1[nH]c2c(c(=O)c1[N+](=O)[O-])c(=O)n(C)c(=O)n2C,.,.,.,.,.,.,/,/
Cc1ccc(-c2nc3cccnc3s2)cc1NC(=O)C1c2ccccc2Oc2ccccc21,.,.,70,.,/,/,.,/
Cc1cccn2c(=O)c(C=NCCO)c(Nc3ccc(Cl)cc3)nc12,.,.,53,.,.,.,.,/
O=[N+]([O-])c1ccc(-c2ccc(/C=N/Nc3nc(NCc4ccccc4)nc(N4CCOCC4)n3)o2)cc1,.,.,100,.,.,.,90,54
Cc1cc(C)nc(OC(=O)c2c(Cl)cc(Cl)cc2Cl)n1,.,.,.,.,.,.,/,/
CCOc1ccc(C(=O)O/N=C(\N)c2ccccn2)cc1,.,.,95,.,.,.,86,.
COc1ccccc1CNC(=O)CNC(=O)c1sc2ccccc2c1Cl,.,.,.,.,.,/,/,/
COc1cc(/C=C(/NC(=O)c2ccccc2)C(=O)Nc2ccccc2)c([N+](=O)[O-])cc1OC,.,.,.,.,.,.,/,/
Cc1sc2ncnc(N3CCN(S(=O)(=O)c4ccc(Br)cc4)CC3)c2c1C,.,.,.,.,.,.,/,/
O=C(Nc1ccc(Cc2ccncc2)cc1)c1ccc(Cl)c([N+](=O)[O-])c1,.,.,.,.,.,.,/,/
CC(C)Cc1nc2oc3c(NCCCN4CCOCC4)ncnc3c2c2c1CCC2,.,.,.,.,.,.,/,/
CC1S/C(=N/N=C/c2cccs2)NC1=O (centres undefined),.,.,.,.,.,/,/,/
CC1CCN(S(=O)(=O)c2ccc(NC(=S)NC(=O)c3ccc(Cl)cc3)cc2)CC1,.,.,54,.,.,.,.,72
Cc1cccc(OCC(O)Cn2c(=N)n(Cc3ccccc3)c3ccccc32)c1 (centres undefined),.,.,88,.,.,.,64,64
CCN1CCN(Cc2ccc(NC(=O)c3ccc(C)c(NC(=O)C(=O)c4c[nH]c5ccccc45)c3)cc2C(F)(F)F)CC1,.,.,100,.,102!,110,93,.
Cc1c(C(=O)N/N=C/c2ccccc2)[nH]c2ccc(Cl)cc12,.,.,57.5,.,.,.,51.2,59.3
CCOC(=O)[C@H]1[C@H]2COc3ccc(Br)cc3[C@@H]2N2C(=O)c3ccc(Cl)cc3NC(=O)[C@@]12C,/,/,54,.,.,.,.,/
c1csc(-c2nc(NCC3CCCO3)c3ccccc3n2)c1 (centres undefined),.,.,.,.,/,.,/,/
CCOC(=O)C1CCN(Cc2cccc(OC)c2)CC1,.,.,.,.,.,.,/,/
O=C(c1cccc(S(=O)(=O)N2CCOCC2)c1)N1CCC(Cc2ccccc2)CC1,/,/,.,.,/,.,/,/
C=CCn1c(COc2ccccc2)nnc1SC(C)C(=O)N/N=C/c1cc(Cl)ccc1O (centres undefined),.,/,65,.,.,.,60,.
